In the library only some 1.1% were active in any assay of this set; here they are far more common.
Rad51 HR inh = blocks human Rad51 in homologous recombination; Q06609; hRad51 DNA strand exchange, fluorescence dequenching; inhibition, % at 10 µM; 0.085% of 200,000 active; AID 1385;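 active = inhibition above 40% at the single screening dose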;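 also: 0% = DMSO control wells and 100% = blanks with heterologous ssDNA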
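System: human Rad51 nucleoprotein filaments preassembled on unlabelled ssDNA. Reagent: labelled 47-mer dsDNA for strand exchange. Schedule: 30-min compound preincubation and 15-min exchange, both room temperature. Measured by: FRET fluorescence dequenching, excitation 485 nm, emission 520 nm. Read-out: Fluorescence-based percent inhibition, control- and blank-normalised. Benchmarks: plate controls and plate blanks.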
PMI act satM6P = activators of human phosphomannose isomerase at near-saturating mannose 6-phosphate. P34949. coupled PMI enzyme assay, resazurin fluorescence, 20 min; stronger effect = higher value; 1 = untreated enzyme, 0 = substrate-free blank. activation factor at 20 µM. 0.34% of 190,000 active. AID 1216;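 active = activation factor of 2 or more at 20 µM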
Target sequence (P34949 whole entry, looked up): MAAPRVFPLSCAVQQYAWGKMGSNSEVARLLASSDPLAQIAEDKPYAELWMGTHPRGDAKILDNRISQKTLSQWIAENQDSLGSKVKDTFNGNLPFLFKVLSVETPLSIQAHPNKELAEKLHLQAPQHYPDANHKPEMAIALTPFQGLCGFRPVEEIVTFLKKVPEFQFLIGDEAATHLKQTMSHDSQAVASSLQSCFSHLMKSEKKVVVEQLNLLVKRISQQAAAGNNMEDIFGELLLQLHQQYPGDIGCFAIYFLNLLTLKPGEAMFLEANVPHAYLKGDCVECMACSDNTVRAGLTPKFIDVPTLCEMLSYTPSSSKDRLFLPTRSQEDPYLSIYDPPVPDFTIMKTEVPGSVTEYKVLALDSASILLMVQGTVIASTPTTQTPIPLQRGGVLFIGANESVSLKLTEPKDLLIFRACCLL
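Test system: human PMI in coupled enzyme assay; Input: PMI at 15 ng/mL final; Medium: HEPES buffer, pH 7.4; Schedule: 20 min incubation at room temperature; Technique: resorufin fluorescence at Ex 544/Em 590 nm; Compound: 20 µM single dose; Probe or stimulus: Near-saturating mannose-6-phosphate, 1.0 mM.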
Efa HMGR inh = blocks class II HMG-CoA reductase of Enterococcus faecalis; purified E. faecalis HMGR, NADPH absorbance 340 nm kinetic; inhibition, % at 10 µM; 0.41% of 190,000 active;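 active = inhibition above a set limit, the median over all tested compounds plus 3 SD, cut at about 9.5% in these data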;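 also: enzyme runs in reverse so mevalonate oxidation gives rising NADPH absorbance; 0% = complete reaction with DMSO and 100% = background rate lacking mevalonate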
PMI activator = phosphomannose isomerase (human) activation. 0.005% of 190,000 active. purified human PMI, coupled resazurin fluorescence, 20 min; stronger effect = higher value; 1 = vehicle control, 0 substrate-free wells. AID 1214. P34949. activation factor at 20 µM;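 active = activation factor of 2 or more at 20 µM, relative to plate controls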
Calpain2 inh = calpain II (pig) inhibition | inhibition, % at 16 µM | purified calpain II, fluorogenic peptide substrate, 30 min | 0.37% of 220,000 active;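 active = inhibition above about 50%, limit read from the data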
An asterisk follows results filed as active.

How did O=C(O)c1cccc(Cn2c(Cl)c(/C=N/Nc3ccccc3)sc2=O)c1 do in these assays?
Rad51 HR inh: -80; PMI act satM6P: 2.5*; Efa HMGR inh: -2; PMI activator: 1.6; Calpain2 inh: 42

How did COc1cc(S(=O)(=O)Nc2ccc3cn[nH]c3c2)ccc1Cl do in these assays?
PMI act satM6P: 0.8; Efa HMGR inh: 12*; PMI activator: 0.8; Calpain2 inh: -12

What do the screens show for `O=C(c1ccc(Cn2cc(Cl)c([N+](=O)[O-])n2)cc1)N1CCN(Cc2ccccc2)CC1`?
Rad51 HR inh: -7; Calpain2 inh: -15

How did CC1(C)SC(=Nc2ccccc2)N(S(=O)(=O)c2ccccc2)C1=O do in these assays?
PMI act satM6P: 1.1; Efa HMGR inh: 0; PMI activator: 1.1; Calpain2 inh: 25

Results for COc1cc([N+](=O)[O-])ccc1NC(=O)CC(C)C ?
PMI act satM6P: 0.9; Efa HMGR inh: -6; PMI activator: 1; Calpain2 inh: 21

What do the screens show for `CCOC(=O)C(NC(C)=O)(Nc1ccc(S(=O)(=O)Nc2cc(C)on2)cc1)C(F)(F)F` (stereo not given)?
Rad51 HR inh: 41*; PMI act satM6P: 1.1; Efa HMGR inh: -3; PMI activator: 1.1; Calpain2 inh: -14

Results for Clc1cccc(Cl)c1CSc1nnc2ccccn12 ?
Rad51 HR inh: -2; PMI act satM6P: 1; Efa HMGR inh: -4; PMI activator: 0.9; Calpain2 inh: 28

What do the screens show for `Fc1ccc(CSc2nc3ccccc3[nH]2)c2ccccc12`?
Rad51 HR inh: 7; PMI act satM6P: 0.8; Efa HMGR inh: 0; PMI activator: 0.8; Calpain2 inh: 59*

Results for Brc1ccc(-c2nn3c(-c4ccco4)nnc3s2)o1 ?
Rad51 HR inh: -4; PMI act satM6P: 2*; Efa HMGR inh: -1; PMI activator: 1.1; Calpain2 inh: -16

How did O=C(c1ccccc1)c1c[nH]c(C(=O)NCc2cccnc2)c1 do in these assays?
PMI act satM6P: 0.9; Efa HMGR inh: 6; PMI activator: 1.1; Calpain2 inh: 4

What do the screens show for `Cc1cc(C(=O)CSc2nnc(-c3cccnc3)n2-c2ccccc2F)c(C)n1CC1CCCO1` (stereo not given)?
Rad51 HR inh: 0; PMI act satM6P: 0.9; Efa HMGR inh: 2; PMI activator: 0.9; Calpain2 inh: -1

Results for Cc1ccc(NC(=O)NCc2ccc3[nH]c(C)cc3c2)cc1 ?
Rad51 HR inh: -15; PMI act satM6P: 1; Efa HMGR inh: 0; PMI activator: 0.9; Calpain2 inh: 30

How did Cc1noc(C)c1CSc1nc2ccccc2c(=O)n1-c1ccc(F)cc1F do in these assays?
PMI act satM6P: 0.8; Efa HMGR inh: -4; PMI activator: 0.8; Calpain2 inh: 77*

What do the screens show for `COc1cc([N+](=O)[O-])ccc1-c1ccc(/C=N/NC(=O)c2ccccc2O)o1`?
Rad51 HR inh: -19; Calpain2 inh: 54*

What do the screens show for `COc1ccc(-n2c3c(cc(C(=O)N4CCCCC4)c2=O)C(=O)CC(C)(C)C3)cc1`?
Rad51 HR inh: -4; PMI act satM6P: 0.9; Efa HMGR inh: -4; PMI activator: 0.9; Calpain2 inh: -35

What do the screens show for `O=C(N/N=C/c1ccc(-c2cccc([N+](=O)[O-])c2)o1)c1ccccc1O`?
Rad51 HR inh: -6; PMI act satM6P: 1.1; Efa HMGR inh: -5; PMI activator: 1; Calpain2 inh: 11

What do the screens show for `COC(=O)C1=C(C)N(C)C(=S)N(C)C1c1ccc(OC)cc1` (stereo not given)?
Rad51 HR inh: 8; PMI act satM6P: 1.1; Efa HMGR inh: 12*; PMI activator: 1; Calpain2 inh: 0

Results for CCCc1cc(-c2n[nH]c(=S)n2CC(C)C)cs1 ?
Rad51 HR inh: 10; PMI act satM6P: 0.9; Efa HMGR inh: -2; PMI activator: 0.9; Calpain2 inh: 50*

What do the screens show for `CCC(C(=O)OC)n1c(-c2ccccc2)nc2ccccc2c1=O` (stereo not given)?
Rad51 HR inh: -2; PMI act satM6P: 1; Efa HMGR inh: 12*; PMI activator: 0.9; Calpain2 inh: 11

Results for CC(=O)N1CC2(C)CN(C(C)=O)CC(C)(C1)C2 ?
Rad51 HR inh: -4; PMI act satM6P: 0.9; Efa HMGR inh: 22*; PMI activator: 0.8; Calpain2 inh: 3

Results for C=CCNc1cnn(-c2ccc(C)cc2)c(=O)c1Sc1ccc(C)cc1 ?
Rad51 HR inh: -4; PMI act satM6P: 1; Efa HMGR inh: -2; PMI activator: 1; Calpain2 inh: 65*

Results for CC(C)CN1C(=O)c2ccccc2C1(O)Cc1ccccc1 (stereo not given) ?
Rad51 HR inh: 1; PMI act satM6P: 2*; Efa HMGR inh: -2; PMI activator: 1.6; Calpain2 inh: -8

How did O=[N+]([O-])c1ccc(Sc2n[nH]c(-c3ccc(Cl)cc3Cl)n2)nc1 do in these assays?
Rad51 HR inh: 4; PMI act satM6P: 1; Efa HMGR inh: -3; PMI activator: 0.9; Calpain2 inh: 11

How did CCCCC(Nc1ncnc2ccccc12)C(=O)O (stereo not given) do in these assays?
Rad51 HR inh: 73*; PMI act satM6P: 1; Efa HMGR inh: -2; PMI activator: 1; Calpain2 inh: -20

How did CS(=O)(=O)N1CCc2cc(S(=O)(=O)N3CCCCC3)ccc21 do in these assays?
Rad51 HR inh: 18; PMI act satM6P: 1.1; Efa HMGR inh: 16*; PMI activator: 1.1; Calpain2 inh: 3

How did CCCCCC(C)NC(=O)c1ccoc1C (stereo not given) do in these assays?
Rad51 HR inh: 1; PMI act satM6P: 1; Efa HMGR inh: 11*; PMI activator: 1.1; Calpain2 inh: -6

What do the screens show for `COC(=O)c1cc2n(n1)CCN(Cc1ccccc1F)C2=O`?
Rad51 HR inh: -2; PMI act satM6P: 1; Efa HMGR inh: 1; PMI activator: 1

Results for O=C(O)c1cccc(NC(=S)NC(=O)c2ccc(-c3ccccc3)cc2)c1 ?
Rad51 HR inh: 3; PMI act satM6P: 1; Efa HMGR inh: -3; PMI activator: 1; Calpain2 inh: 70*

What do the screens show for `Cc1nc(N2CCN(c3ccccc3)CC2)nc2c1C(=O)CC(C)C2` (stereo not given)?
Rad51 HR inh: 4; PMI act satM6P: 1; Efa HMGR inh: -4; PMI activator: 1.1; Calpain2 inh: 72*

How did COc1ccc(N/C(=C(/C(Cl)=C(Cl)Cl)[N+](=O)[O-])n2nnc3ccccc32)cc1 do in these assays?
Rad51 HR inh: -1; PMI act satM6P: 1.8; Efa HMGR inh: -4; PMI activator: 1.5; Calpain2 inh: inactive

What do the screens show for `COc1ccc(NC(=S)NCCc2c(C)[nH]c3ccc(OC)cc23)cc1`?
Rad51 HR inh: 9; PMI act satM6P: 1.1; Efa HMGR inh: -1; PMI activator: 1.1; Calpain2 inh: 62*

Compound activity (PubChem BioAssay)
